What was measured:
Format in all cases: functional
[1] = Growth inhibition of human PC3 cells assessed as cell growth at 10^-4 M incubated for 48 hrs by sulforhodamine B assay; details: PC-3, 48 h, read-out: Activity
[2] = tested on: MDA-MB-231; assay: Growth inhibition of human MDA-MB-231 cells assessed as cell growth at 10^-4 M incubated for 48 hrs by sulforhodamine B assay; details: MDA-MB-231, 48 h, read-out: Activity
[3] = Growth inhibition of human Hs 578T cells assessed as cell growth at 10^-4 M incubated for 48 hrs by sulforhodamine B assay; details: read-out: Activity
[4] = tested on: T47D; assay: Growth inhibition of human T47D cells assessed as cell growth at 10^-4 M incubated for 48 hrs by sulforhodamine B assay; details: read-out: Activity
[5] = Growth inhibition of human OVCAR4 cells incubated for 48 hrs by sulforhodamine B assay; details: OVCAR-4, 48 h
Outline: (§1)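 Cells were plated at 5,000–40,000 per well according to doubling time and preincubated 24 h at 37 °C in 5% CO2; time-zero plates were then TCA-fixed. Five concentrations (10-fold or ½-log dilutions, DMSO stock) were incubated 48 h. Cells were TCA-fixed, stained with 0.4% SRB and read at 515 nm. GI50 was taken where [(Ti−Tz)/(C−Tz)]×100 = 50.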

[6] = tested on: NCI/ADR-RES; assay: Growth inhibition of human NCI/ADR-RES cells incubated for 48 hrs by sulforhodamine B assay; outline: as §1
[7] = Growth inhibition of human Hs 578T cells incubated for 48 hrs by sulforhodamine B assay; outline: as §1
[8] = Growth inhibition of human BT549 cells incubated for 48 hrs by sulforhodamine B assay; details: BT-549, 48 h
Outline: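 Five-dose assay: five concentrations from 10-fold or ½-log serial dilutions. Cells are plated at 5,000–40,000 per well according to doubling time, grown 24 h, then exposed 48 h at 37 °C, 5% CO₂. Fixed with cold 50% TCA (final addition) for 60 min at 4 °C and stained with 0.4% SRB in 1% acetic acid. Bound dye is solubilized in 10 mM Tris base and read at 515 nm. GI₅₀ is where [(Ti−Tz)/(C−Tz)]×100 = 50, with a time-zero plate as Tz.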

[9] = tested on: SK-MEL-2; assay: Growth inhibition of human SK-MEL-2 cells assessed as cell growth at 10^-8 M incubated for 48 hrs by sulforhodamine B assay; details: SK-MEL-2, 48 h, read-out: Activity
[10] = Growth inhibition of human HOP92 cells assessed as cell growth at 10^-7 M incubated for 48 hrs by sulforhodamine B assay; details: HOP-92, 48 h, read-out: Activity
[11] = Growth inhibition of human PC3 cells assessed as cell growth at 10^-5 M incubated for 48 hrs by sulforhodamine B assay; details: PC-3, 48 h, read-out: Activity
[12] = tested on: NCI-H522; assay: Growth inhibition of human NCI-H522 cells assessed as cell growth at 10^-4 M incubated for 48 hrs by sulforhodamine B assay; details: NCI-H522, 48 h, read-out: Activity
[13] = Growth inhibition of human LOXIMVI cells assessed as cell growth at 10^-7 M incubated for 48 hrs by sulforhodamine B assay; details: LOX IMVI, read-out: Activity
[14] = tested on: M14; assay: Growth inhibition of human M14 cells assessed as cell growth at 10^-4 M incubated for 48 hrs by sulforhodamine B assay; details: M14, 48 h, read-out: Activity
[15] = Growth inhibition of human RXF393 cells assessed as cell growth at 10 uM incubated for 48 hrs by sulforhodamine B assay; details: RXF 393, 48 h, read-out: Activity
[16] = tested on: SN12C; assay: Growth inhibition of human SN12C cells assessed as cell growth at 10 uM incubated for 48 hrs by sulforhodamine B assay; details: read-out: Activity
[17] = tested on: MDA-MB-231; assay: Growth inhibition of human MDA-MB-231 cells assessed as cell growth at 10 uM incubated for 48 hrs by sulforhodamine B assay; details: MDA-MB-231, 48 h, read-out: Activity
[18] = tested on: MDA-MB-468; assay: Growth inhibition of human MDA-MB-468 cells assessed as cell growth at 10 uM incubated for 48 hrs by sulforhodamine B assay; details: MDA-MB-468, 48 h, read-out: Activity
[19] = tested on: K562; assay: Growth inhibition of human K562 cells assessed as cell growth at 10^-8 M incubated for 48 hrs by sulforhodamine B assay; details: K562, 48 h, read-out: Activity
[20] = Growth inhibition of human UO31 cells assessed as cell growth at 10^-7 M incubated for 48 hrs by sulforhodamine B assay; details: UO-31, 48 h, read-out: Activity
[21] = Growth inhibition of human SF295 cells assessed as cell growth at 10^-8 M incubated for 48 hrs by sulforhodamine B assay; details: SF-295, 48 h, read-out: Activity
[22] = tested on: NCI/ADR-RES; assay: Growth inhibition of human NCI/ADR-RES cells assessed as cell growth at 10^-6 M incubated for 48 hrs by sulforhodamine B assay; details: read-out: Activity
[23] = Growth inhibition of human UO31 cells assessed as cell growth at 10^-6 M incubated for 48 hrs by sulforhodamine B assay; details: UO-31, 48 h, read-out: Activity
[24] = tested on: EKVX; assay: Growth inhibition of human EKVX cells assessed as cell growth at 10^-5 M incubated for 48 hrs by sulforhodamine B assay; details: read-out: Activity
Outline: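 Cells seeded at 5,000–40,000/well according to doubling time and preincubated 24 h at 37 °C, 5% CO2. Time-zero plates were TCA-fixed. DMSO concentrate was diluted in medium with 50 µg/ml gentamicin to give five concentrations (10-fold or ½ log steps), then exposed 48 h. Cells were TCA-fixed, stained with 0.4% SRB and read at 515 nm. Percent growth was taken against time-zero and control; GI50, TGI and LC50 derived.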

[25] = Growth inhibition of human HOP92 cells assessed as cell growth at 10^-5 M incubated for 48 hrs by sulforhodamine B assay; details: HOP-92, 48 h, read-out: Activity
[26] = tested on: SK-MEL-5; assay: Growth inhibition of human SK-MEL-5 cells assessed as cell growth at 10^-5 M incubated for 48 hrs by sulforhodamine B assay; details: SK-MEL-5, 48 h, read-out: Activity
[27] = Growth inhibition of human UACC62 cells assessed as cell growth at 10^-5 M incubated for 48 hrs by sulforhodamine B assay; details: UACC-62, 48 h, read-out: Activity
[28] = Growth inhibition of human OVCAR3 cells assessed as cell growth at 10^-5 M incubated for 48 hrs by sulforhodamine B assay; details: OVCAR-3, 48 h, read-out: Activity
[29] = read-out: LC50 (the source's name)
[30] = read-out: pLC50 (the source's name) (converted)

`Fc1ccc(-c2nc(Nc3ccc(-c4nc5ccccc5[nH]4)cc3)nc(N3CCOCC3)n2)cc1` showed a growth at 100 µM [1] of -6%, a growth at 100 µM [2] of -33% and a growth at 100 µM [3] of -3%. It also gave a growth at 100 µM [4] of -44%, a GI50 ([5]; read-out: GI50) of 3.13 µM and a CC50 [5, 29] greater than 100 µM. For the same molecule, the TGI ([5]; read-out: TGI) was 13 µM, the GI50 ([5]; read-out: pGI50 (converted)) was 3.16 µM and the CC50 [5, 30] was greater than 100 µM. It also gave a TGI ([5]; read-out: pTGI (converted)) of 13.2 µM, a GI50 ([6]; read-out: GI50) of 3.18 µM and a CC50 [6, 29] greater than 100 µM. For the same molecule, the TGI ([6]; read-out: TGI) was 26.7 µM, the GI50 ([6]; read-out: pGI50 (converted)) was 3.16 µM and the CC50 [6, 30] was greater than 100 µM. For the same molecule, the TGI ([6]; read-out: pTGI (converted)) was 26.9 µM, the GI50 ([7]; read-out: GI50) was 1.76 µM and the CC50 [7, 29] was greater than 100 µM. For the same molecule, the TGI ([7]; read-out: TGI) was 6.96 µM, the GI50 ([7]; read-out: pGI50 (converted)) was 1.78 µM and the CC50 [7, 30] was greater than 100 µM. For the same molecule, the TGI ([7]; read-out: pTGI (converted)) was 6.92 µM, the GI50 ([8]; read-out: GI50) was 1.74 µM and the TGI ([8]; read-out: TGI) was 4.07 µM. The GI50 ([8]; read-out: pGI50 (converted)) was 1.74 µM, the TGI ([8]; read-out: pTGI (converted)) was 4.07 µM and the growth at 0.01 µM [9] was 103%. For the same molecule, the growth at 0.1 µM [10] was 104%, the growth at 10 µM [11] was -20% and the growth at 100 µM [12] was -31%. The growth at 0.1 µM [13] was 95%, the growth at 100 µM [14] was -80% and the growth at 10 µM [15] was -67.5%. The growth at 10 µM [16] was 40.8%, the growth at 10 µM [17] was 5.74% and the growth at 10 µM [18] was -1.23%. The growth at 0.01 µM [19] was 104%, the growth at 0.1 µM [20] was 89% and the growth at 0.01 µM [21] was 93%. The growth at 1 µM [22] was 90%, the growth at 1 µM [23] was 90% and the growth at 10 µM [24] was 3%. The growth at 10 µM [25] was -67%, the growth at 10 µM [26] was -87% and the growth at 10 µM [27] was -70%. The growth at 10 µM [28] was -61%.

Source: ChEMBL document CHEMBL3808334, “Synthesis and in vitro evaluation of novel triazine analogues as anticancer agents and their interaction studies with bovine serum albumin” (Eur J Med Chem, 2016)
